From the array DNA melting data of Ke et al. (doi:10.1101/2024.01.08.574731) come the findings set out here.

Data set [1] is described as follows: folding enthalpy; higher = less favourable; fluorescence melt of hairpins on a sequencing array, two-state fit. Conditions: sodium 0.088 M. A digest of the protocol: (§1)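 Cy3 fluorescence of library hairpins on a sequenced MiSeq flow cell, with annealed Cy3 and quencher oligos, was imaged in 50 mM Na-HEPES pH 8.0, 25 mM NaCl in 2.5 °C steps up to 60 °C. Signals were normalised to pre-quench Cy3 and to control variants. Melting temperature and folding enthalpy came from bootstrapped two-state fits, inverse-variance combined over four replicates. Fitted temperatures were raised by 9.35 °C to match UV melts.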

Data set [2] is described as follows: melting temperature; fluorescence melt of hairpins on a sequencing array, two-state fit, raised by 9.35 °C to match UV melts. To be noted: sodium 0.088 M. In a few lines: as §1

For GTTACACGAAAGTGAAC (((.(((....)))))), the folding enthalpy in data set [1] is -15.8 kcal/mol. For the same sequence, the Tm in data set [2] turned out to be 36.7 °C.

GGTTACGAAAGTATGACC ((((((....)))..))): the folding enthalpy in data set [1] was -15.1 kcal/mol. Besides, the Tm in data set [2] amounted to 30.4 °C.

As to GAAAAACGAAAGTTTTC (((.(((....)))))), the folding enthalpy in data set [1] was -15.7 kcal/mol. In addition, in data set [2], the Tm came out at 36.9 °C.

Regarding GCGATGCGAAAGCGCCGC (((..((....))..))), in data set [1], the folding enthalpy was -30.5 kcal/mol. Besides, the Tm in data set [2] was determined as 62.1 °C.

Take GGTCTCGAAAGAGCCACC ((((((....)))..))): in data set [1], the folding enthalpy is -14.8 kcal/mol. Besides, in data set [2], the Tm is 43.3 °C.

For GTTAACGAAAGTTAAC ((((((....)))))), the folding enthalpy in data set [1] is -28.9 kcal/mol. Moreover, in data set [2], the Tm was determined as 56 °C.

Consider GCAATGCGAAAGCCATGC (((..((....))..))), for which the folding enthalpy in data set [1] is -18.3 kcal/mol. For the same sequence, the Tm in data set [2] stood at 37.8 °C.

Consider GATCGTGGACACGATC ((((((....)))))), for which the folding enthalpy in data set [1] is -40.2 kcal/mol. Further, in data set [2], the Tm was found to be 65.6 °C.

Regarding GATCCGCCGACGGATC ((((((....)))))), the folding enthalpy in data set [1] was -38 kcal/mol. Besides, the Tm in data set [2] was 58.3 °C.

As to CGATCGGAAACGAACTCG ((((((....)))..))), in data set [1], the folding enthalpy is -9.8 kcal/mol. Also, in data set [2], the Tm was 24.4 °C.

Regarding GTCGTCCCGAAAGGGGAC (((..(((....)))))), the folding enthalpy in data set [1] is -11.7 kcal/mol. Moreover, the Tm in data set [2] was 45.1 °C.

With GATCGATTCATCGATC ((((((....)))))), the folding enthalpy in data set [1] is -39.9 kcal/mol. Moreover, the Tm in data set [2] was determined as 59.3 °C.

Take GTCAATACGAAAGTAGAC (((..(((....)))))): in data set [1], the folding enthalpy was -12 kcal/mol. Moreover, the Tm in data set [2] is 27.3 °C.

With GCTAAGCGAAAGCTGCGC ((..(((....)))..)), the folding enthalpy in data set [1] was -21.1 kcal/mol. Also, the Tm in data set [2] turned out to be 58.3 °C.

As for GTTCGTGGAAACACGAAC (((((((....))))))), the folding enthalpy in data set [1] was -39.4 kcal/mol. The Tm in data set [2] came to 65.8 °C.

Consider GATGCACGAAAGTGATC (((.(((....)))))), for which, in data set [1], the folding enthalpy was -13.6 kcal/mol. The Tm in data set [2] stood at 36.6 °C.

Take GTTATAGCGAAAGCTAAC (((..(((....)))))): in data set [1], the folding enthalpy was -14.3 kcal/mol. The Tm in data set [2] came out at 29.9 °C.

Turning to GTAGTCCGAAAGGAATAC (((.(((....))).))), the folding enthalpy in data set [1] was -37.6 kcal/mol. Moreover, in data set [2], the Tm was 49.7 °C.

For the sequence GATCCCCAAGGGGATC ((((((....)))))), in data set [1], the folding enthalpy is -37.4 kcal/mol. Moreover, the Tm in data set [2] was found to be 65 °C.

Take GCGATGCGAAAGCTACGC (((..((....))..))): the folding enthalpy in data set [1] is -18.1 kcal/mol. For the same sequence, the Tm in data set [2] is 65 °C.

Regarding GCGGTTTGCCGC ((((....)))), the folding enthalpy in data set [1] was -41.2 kcal/mol. Also, in data set [2], the Tm is 60.6 °C.

GAGTCCGAAAGGAATCTC ((((((....)))..))): the folding enthalpy in data set [1] is -18.8 kcal/mol. Moreover, in data set [2], the Tm is 50.2 °C.

As for GGGGTAGCGAAAGCTCCC (((..(((....)))))), the folding enthalpy in data set [1] is -23.2 kcal/mol. For the same sequence, the Tm in data set [2] was determined as 58.4 °C.

As to GCGGACGGCCGC ((((....)))), the folding enthalpy in data set [1] was -37.6 kcal/mol. Moreover, in data set [2], the Tm came to 59.4 °C.

For the sequence GCGCCGCGAAAGCGCCGC (((.(((....))).))), in data set [1], the folding enthalpy is -22.4 kcal/mol. Moreover, the Tm in data set [2] came out at 65.2 °C.

For the sequence GCTGTCGAAAGACCAGC ((((((....))).))), the folding enthalpy in data set [1] is -20.8 kcal/mol. For the same sequence, in data set [2], the Tm was found to be 51.3 °C.

On to GCCTTGCGAAAGCAGGGC (((.(((....))).))), for which the folding enthalpy in data set [1] was -29.5 kcal/mol. Further, the Tm in data set [2] is 69 °C.

GCCTGTCGAAAGACTGGC (((.(((....))).))): in data set [1], the folding enthalpy was -39.1 kcal/mol. The Tm in data set [2] was 61.2 °C.

Consider GAGACAGGAAACTGTCCC (.(((((....))))).), for which the folding enthalpy in data set [1] is -13 kcal/mol. Further, the Tm in data set [2] turned out to be 39.4 °C.

Regarding GATCTGTTGCCAGATC ((((((....)))))), the folding enthalpy in data set [1] was -36.9 kcal/mol. The Tm in data set [2] stood at 50.5 °C.

Consider GTATGTGGAAACGCATAC (((((.(....).))))), for which the folding enthalpy in data set [1] is -29.7 kcal/mol. Moreover, the Tm in data set [2] was found to be 46.9 °C.

As for GCTTTGCGAAAGCATTGC ((..(((....)))..)), in data set [1], the folding enthalpy is -19.3 kcal/mol. Further, in data set [2], the Tm is 40.9 °C.

Consider GGAATCGAAAGATTCTCC ((((((....)))..))), for which the folding enthalpy in data set [1] was -13.5 kcal/mol. Further, the Tm in data set [2] stood at 44.4 °C.

Turning to GCGGCGTCCCGC ((((....)))), the folding enthalpy in data set [1] was -14.5 kcal/mol. Besides, the Tm in data set [2] is 56.7 °C.

GATGGGACGAAAGTCATC (((..(((....)))))): the folding enthalpy in data set [1] was -15.4 kcal/mol. Besides, the Tm in data set [2] is 31.9 °C.

In the case of GATGCGGGAAACTGCGTC ((.((.(....).)).)), in data set [1], the folding enthalpy was -21.1 kcal/mol. Also, the Tm in data set [2] is 44.2 °C.

GTCGTAGGAAACCACGAC (((((.(....).))))): the folding enthalpy in data set [1] is -31.8 kcal/mol. The Tm in data set [2] was determined as 49.1 °C.
